Assay [1] in a line: OD615 S. cerevisiae growth inhibition, permissive medium, pilot counter-assay, permissive growth control for S. cerevisiae lifespan shortening project (AID 705;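 active means growth inhibition above 25% in both replicates, a cutoff set 3 SD above the mean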). To be noted: OD615, 24 h, at 10 µM, hits give high values. In a few lines: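 assay system = Saccharomyces cerevisiae strain carrying genetically modified DeaD replicative-lifespan system | medium = SC raffinose/galactose permissive medium | dosing = 10 µM single dose, 0.25% DMSO | schedule = 24 h compound exposure at 30 °C after 4 h pre-growth | measured by = OD at 615 nm | read-out basis = growth inhibition from lowered OD615 after 24 h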

Assay [2] can be described thus: Restrictive medium S. cerevisiae growth inhibition, OD615, pilot screen of yeast lifespan reduction project, restrictive growth control (AID 706;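 active means growth inhibition above a set limit, 3 SD over mean compound inhibition, in both replicates, cut at about 43% in these data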;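 further: modified DeaD lifespan yeast strain shifted to restrictive glucose medium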). To be noted: OD615, 48 h, at 10 µM, hits give high values. In a few lines:
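Buffer or medium: CSMM-D glucose medium. Material: genetically modified Saccharomyces cerevisiae, DeaD replicative lifespan assay strain. Times: 48 h compound exposure at 30 °C. Measured by: optical density at 615 nm.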

Assay [3] in a line: viability gain of MRP-1-high H69AR cells under doxorubicin, pilot screen, MRP-1 activator project, CellTiter-Glo, duplicate (AID 807;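 active means viability increase at or above a cutoff of the median across tested compounds plus 3 SD, cut at about 8.5% in these data, passing the limit was not always enough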;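 further: compound pretreatment 18-22 h then 72 h combined with doxorubicin; 0% = doxorubicin alone and 100% = vehicle without doxorubicin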). To be noted: H69AR viability with doxorubicin, CellTiter-Glo luminescence; at 10 µM; hits give high values. (In general: Cellular ATP, detected with luciferase, serves as a proxy for viable cell number.)
A short description of assay [4]: growth suppression of beta-catenin knockout HCT116, pilot screen, human colon tumor cells (AID 823).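 Further: 0% = wells killed by 20 µM Hyamine and 100% = untreated DMSO cell wells.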 The following applies: CellTiter-Glo, 60 h, at 10 µM, hits give low values.
The nature of assay [5]: growth suppression of PTEN-deleted HCT116, pilot screen, cell-based, HCT116 clonal line, CellTiter-Glo (AID 824;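 active means viability at or below 27.92% in each of two runs, the all-compound median minus 4 SD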;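 further: 0% = 20 µM Hyamine control and 100% = vehicle cell control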). To be noted: 60 h, at 10 µM, hits give low values.
Assay [6] can be described thus: inhibitors of the yeast RAM network, pilot screen, dse1pr::URA3 reporter, 5-FOA selection (AID 869;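 active means inhibition over a set limit, the all-compound mean plus 3 SD, in both replicate runs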;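 further: 0% = DMSO wells with no growth and 100% = 10 µM 1-NA-PP1 with full growth; RAM network block rescues cells from 5-FOA so hits raise OD615 growth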). The following applies: S. cerevisiae dse1pr::URA3 5-FOA growth, OD615, 2 d; at 10 µM; hits give high values; strain carries analog-sensitive mutant Cbk1 kinase.
The nature of assay [7]: RAM signaling pathway blockade in yeast – S. cerevisiae, Pdr1DBD-CYC8 efflux-inhibited sensitized strain, primary screen (AID 1298;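 active means RAM network inhibition above 8.4% in each of two replicates, 3 SD over the compound average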;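 further: 0% = DMSO untreated cells without growth and 100% = 10 µM 1-NA-PP1 full growth; higher means more yeast growth rescued from 5-FOA killing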). To be noted: S. cerevisiae cbk1-as DSE1-URA3 strain, 5-FOA growth OD615, 2 d; at 50 µM; hits give high values.

Structures are written as SMILES. A number with no mark means an inactive call. Inconclusive results are not listed. Calls of active or inactive are those of the source.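 How the source made its calls, unless noted: active means cell viability at or below a set limit in both duplicate runs, the limit being the all-compound median minus 4 SD (cut at about 23% in these data, passing the limit was not always enough); inconclusive means no clear call, values can overlap the other calls; inactive means the rest.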

What is called viability is a read-out of living cells in per cent, often relative to untreated cells. As a reminder, the inhibition is the relative decrease from the control value, in per cent.

Consider `Fc1ccc(-n2[nH]nnc2=S)cc1N1CCCC1`, for which the growth inhibition in assay [1] is -3.75%; in assay [2] it was 3.59%. Moreover, in assay [3], the viability increase was -1.28%. Besides, the values for the viability in assay [4] and in assay [5] were 104% and 99.6%, respectively. For the same compound, the inhibition in assay [6] is -0.32%. In addition, the RAM network inhibition in assay [7] is -2.49%.
With `CCC(CC)C(=O)NCCc1cc2ccc(C)c(C)c2[nH]c1=O`, the results for the growth inhibition in assay [1] and in assay [2] were -14.2% and -21.4%, respectively. For the same compound, the viability increase in assay [3] is -1.66%. The values for the viability in assay [4] and in assay [5] were 103% and 96.6%, respectively. The inhibition in assay [6] was 1.66%. In addition, the RAM network inhibition in assay [7] is 2.56%.
As to `C=CCN1C(=Nc2ccccc2)SC/C1=C\C(=O)OC`, the growth inhibition in assay [1] was -14.6%; in assay [2], -4.42%. The viability increase in assay [3] is -2.34%. Further, the viability was 89% in assay [4] and 89.8% in assay [5]. Besides, the inhibition in assay [6] was 0.81%. Further, the RAM network inhibition in assay [7] was 6.77%.
Turning to `Cc1cccc(NC(=O)CN2C(=O)COc3ccc(Cl)cc32)c1C`, the growth inhibition in assay [1] was -3.47%; in assay [2], -2.44%. For the same compound, the viability increase in assay [3] was -0.9%. Further, the figures for the viability in assay [4] and in assay [5] were 87.5% and 85.8%, respectively. Moreover, the inhibition in assay [6] was 2.24%. Moreover, the RAM network inhibition in assay [7] was 4.67%.
As for `COc1ccc(C(=O)CCC(=O)N2CCN(c3ccc(N4CCOCC4)nn3)CC2)cc1`, the results for the growth inhibition in assay [1] and in assay [2] were 4.94% and -0.495%, respectively. For the same compound, the viability increase in assay [3] was -2.69%. Further, the viability in assay [4] was 102%; in assay [5], 93.8%. The inhibition in assay [6] is 1.65%. In assay [7], the RAM network inhibition is 2.53%.
As for `CCCc1[nH]nc2c1C(C1CCCCC1)C(C#N)=C(N)O2` (stereo not given), the growth inhibition in assay [1] was -4.03%; in assay [2], -0.785%. In addition, the viability increase in assay [3] was -6.54%. For the same compound, the results for the viability in assay [4] and in assay [5] were 12.5% (active) and 21.4% (active), respectively. Moreover, the inhibition in assay [6] is 2.06%. Also, the RAM network inhibition in assay [7] is 1.58%.
Turning to `CCN(CC)c1ccc(NC(=O)COc2ccc(C)cc2)cc1`, the growth inhibition was -8.23% in assay [1] and -15.4% in assay [2]. The viability increase in assay [3] is 0.42%. The viability was 93.6% in assay [4] and 85.3% in assay [5]. Further, in assay [6], the inhibition was 0.255%. The RAM network inhibition in assay [7] is 0.45%.
Turning to `COC(=O)C1=C(C)NC(=O)CC1c1cc2c(cc1Br)OCO2` (stereo not given), the growth inhibition was 4.83% in assay [1] and 7.57% in assay [2]. Further, in assay [3], the viability increase is -1.64%. Moreover, the viability was 106% in assay [4] and 94.7% in assay [5]. For the same compound, the inhibition in assay [6] was 1.42%. Moreover, the RAM network inhibition in assay [7] is 5.87%.
`COC(=O)CCC(=O)Nc1ccc(NC(=O)CCC(=O)OC)cc1`: the growth inhibition in assay [1] is -0.195%; in assay [2], 0.195%. Moreover, the viability increase in assay [3] was -1.73%. Besides, the viability is 103% in assay [4] and 96.9% in assay [5]. Besides, in assay [6], the inhibition was 1.73%. In addition, the RAM network inhibition in assay [7] is 0.97%.
For the compound `O=C(CSc1nc2cc(Cl)ccc2s1)c1ccco1`, the growth inhibition was -10.9% in assay [1] and 11.2% in assay [2]. Further, in assay [3], the viability increase is -4.44%. For the same compound, the viability in assay [4] is 95%; in assay [5] it was 93.8%. The inhibition in assay [6] was -0.07%. Further, in assay [7], the RAM network inhibition was -1.19%.
For `Cc1nn(-c2ccc(Cl)cc2)c2sc(C(=O)N3CCN(C(=O)c4ccco4)CC3)cc12`, the growth inhibition in assay [1] was -4.13%; in assay [2] it was -10.7%. Also, in assay [3], the viability increase was -5.55%. Besides, the viability was 89.3% in assay [4] and 82.5% in assay [5]. Besides, in assay [6], the inhibition is 2%. In addition, the RAM network inhibition in assay [7] is 2.13%.
`CCOc1ccc(-c2nc(C#N)c(N3CCN(Cc4ccccc4)CC3)o2)cc1`: the results for the growth inhibition in assay [1] and in assay [2] were -4.62% and 8.5%, respectively. Moreover, the viability increase in assay [3] was -0.05%. In addition, the viability is 78.6% in assay [4] and 87.2% in assay [5]. In addition, the inhibition in assay [6] was -0.36%. Further, in assay [7], the RAM network inhibition was 3.33%.
`CSC1=N/C(=C\c2ccccc2F)C(=O)S1`: the growth inhibition was -23.1% in assay [1] and -24.4% in assay [2]. In addition, in assay [3], the viability increase was -2.19%. Also, the values for the viability in assay [4] and in assay [5] were 102% and 104%, respectively. For the same compound, the inhibition in assay [6] is 0.435%. In addition, the RAM network inhibition in assay [7] is -0.79%.
Consider `O=C(COc1ccccc1Br)NCc1ccco1`, for which the values for the growth inhibition in assay [1] and in assay [2] were 2.92% and 8.48%, respectively. Besides, the viability increase in assay [3] is -3.54%. For the same compound, the viability in assay [4] was 97%; in assay [5], 102%. Moreover, in assay [6], the inhibition is 1.51%. In addition, in assay [7], the RAM network inhibition was 3.3%.
For `CCN1CCN(CC(=O)Nc2cccc(C)c2C)C(=O)C1=O`, the growth inhibition is -3.54% in assay [1] and -7.93% in assay [2]. In addition, the viability increase in assay [3] was -0.73%. Further, the viability in assay [4] was 99%; in assay [5], 90.9%. In addition, the inhibition in assay [6] is 2.46%. Besides, the RAM network inhibition in assay [7] was 2.6%.
